The source made the active and inactive calls. The calls are words filed in the database; no cut-off is given here.
Assays:
[1] = molecular target: Kappa-type opioid receptor (Cavia porcellus, UniProt P41144); test: Displacement of [3H]-U69593 from KOR in male Dunkin-Hartley guinea pig brain membrane assessed as inhibition constant incubated for 30 mins by liquid scintillation counter analysis; assay type: cell membranes
[2] = molecular target: Delta-type opioid receptor (Rattus norvegicus, UniProt P33533); test: Displacement of [3H]-Deltorphin from DOR in male Sprague-Dawley rat brain membrane assessed as inhibition constant incubated for 45 mins by liquid scintillation counter analysis; assay type: cell membranes
Mu-type opioid receptor = Mu-type opioid receptor (Rattus norvegicus, UniProt P33535); test: Displacement of [3H]-DAMGO from MOR in male Sprague-Dawley rat brain membrane assessed as inhibition constant incubated for 45 mins by liquid scintillation counter analysis; assay type: cell membranes
[3] = molecular target: Sigma non-opioid intracellular receptor 1 (Rattus norvegicus, UniProt Q9R0C9); test: Displacement of [3H]-pentazocine from sigma 1 receptor in male Sprague-Dawley rat liver membrane assessed as inhibition constant by liquid scintillation counter analysis; assay type: cell membranes
[4] = molecular target: T1, Sigma intracellular receptor 2 (Rattus norvegicus, UniProt Q5U3Y7); test: Displacement of [3H]-DTG from sigma 2 receptor in male Sprague-Dawley rat liver membrane assessed as inhibition constant in presence of pentazocine by liquid scintillation counter analysis; assay type: cell membranes
T1 sequence (Q5U3Y7 whole entry): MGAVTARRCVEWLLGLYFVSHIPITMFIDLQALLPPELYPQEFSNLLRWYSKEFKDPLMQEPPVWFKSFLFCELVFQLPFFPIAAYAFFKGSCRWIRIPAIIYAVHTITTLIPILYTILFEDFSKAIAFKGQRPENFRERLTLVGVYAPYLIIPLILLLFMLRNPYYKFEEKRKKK

[5] = Stability of the compound in C57 mouse plasma at 200 uM measured up to 5 mins by RP-HPLC analysis; assay type: ADME, cell-free
Summary of the method: (§1)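 A 10 mM DMSO stock was added to C57 mouse plasma prewarmed to 37 °C (final 200 μM) and held at 37 ± 0.5 °C. Samples taken at 0, 1, 5, 20 and 60 min were deproteinized 1:1 with acetonitrile containing 0.1% HCOOH (100 μM), centrifuged, filtered, and analysed by C18 RP-HPLC-DAD. Duplicates; t1/2 from a one-phase exponential decay fit with the plateau fixed at 0.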

[6] = Stability of the compound in C57 mouse plasma at 200 uM measured at >= 20 mins by RP-HPLC analysis; assay type: ADME, cell-free; summary of the method: as §1
[7] = Stability of the compound in C57 mouse plasma assessed as retention time at 200 uM measured up to 60 mins by RP-HPLC analysis; assay type: ADME, cell-free; conditions: 1 h; summary of the method: as §1
Mus musculus [8] = test: Antinociceptive activity in formalin-induced male CD1 mouse assessed as reduction in nociceptive behavior by measuring decrease in flinches at behavioral pain phase (II) at 5 to 7 mg/kg, ip pre-administered with compound for 20 mins followed by formalin induction and measured for 1 hrs; assay type: functional, organism-based; conditions: dose 5-7 mg/kg, time 80.0 min
Summary of the method: (§2)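 Male CD1 mice, 8–12 weeks, randomized and acclimated 20 min. Drug in saline with 0.5% v/v DMSO given i.p. 20 min before formalin (5%, 10 μL) into the right hind-paw plantar surface. Licking, flicking or shaking of the injected paw recorded every 5 min for 1 h by a blinded observer.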

Mus musculus [9] = test: Antinociceptive activity in formalin-induced male CD1 mouse model assessed as effect on nociceptive behavior by measuring behavioral pain (phase II) at 3 mg/kg, ip pre-administered with compound for 20 mins followed by formalin induction and measured for 1 hrs; assay type: functional, organism-based; conditions: time 80.0 min; summary of the method: as §2
Mus musculus [10] = test: Antinociceptive activity in formalin-induced male CD1 mouse model assessed as effect on nociceptive behavior by measuring rapid pain response (phase I) at 3 to 7 mg/kg, ip pre-administered with compound for 20 mins followed by formalin induction and measured for 1 hrs; assay type: functional, organism-based; conditions: dose 3-7 mg/kg, time 80.0 min; summary of the method: as §2
Mus musculus [11] = test: Antinociceptive activity in formalin-induced male CD1 mouse assessed as reduction in nociceptive behavior by measuring decrease in lifting/licking time at behavioral pain phase (II) at 5 to 7 mg/kg, ip pre-administered with compound for 20 mins followed by formalin induction and measured for 1 hrs; assay type: functional, organism-based; conditions: dose 5-7 mg/kg, time 80.0 min; summary of the method: as §2
[12] = Chemical stability of the compound in aqueous phosphate buffer at pH 7.4 assessed as half life at 200 uM by RP-HPLC analysis; assay type: physicochemical; conditions: pH 7.4, 200 µM
Summary of the method: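 A 10 mM DMSO stock was added to pH 7.4 phosphate buffer prewarmed to 37 °C (final 200 μM) and held at 37 ± 0.5 °C for up to 300 min. Aliquots were mixed 1:1 with acetonitrile (100 μM), filtered and run on C18 RP-HPLC with DAD at 285 nm against a 10–250 μM calibration curve. Duplicates; t1/2 from a one-phase exponential decay fit.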

[13] = Stability of the compound in C57 mouse plasma assessed as half life at 200 uM measured up to 60 mins by RP-HPLC analysis; assay type: ADME, cell-free; conditions: 1 h; summary of the method: as §1

Chain of Kappa-type opioid receptor (P41144 whole entry): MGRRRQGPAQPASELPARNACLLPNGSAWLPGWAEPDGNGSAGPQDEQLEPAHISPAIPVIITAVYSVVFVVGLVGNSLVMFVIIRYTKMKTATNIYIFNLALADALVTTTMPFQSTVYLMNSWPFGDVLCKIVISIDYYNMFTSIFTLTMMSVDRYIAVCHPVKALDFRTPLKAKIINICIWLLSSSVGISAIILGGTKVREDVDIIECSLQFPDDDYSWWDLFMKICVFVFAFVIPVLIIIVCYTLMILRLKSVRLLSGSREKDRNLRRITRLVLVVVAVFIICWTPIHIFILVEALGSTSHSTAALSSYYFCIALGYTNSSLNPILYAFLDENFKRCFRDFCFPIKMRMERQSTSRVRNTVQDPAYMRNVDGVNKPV
Chain of Mu-type opioid receptor (P33535 whole entry): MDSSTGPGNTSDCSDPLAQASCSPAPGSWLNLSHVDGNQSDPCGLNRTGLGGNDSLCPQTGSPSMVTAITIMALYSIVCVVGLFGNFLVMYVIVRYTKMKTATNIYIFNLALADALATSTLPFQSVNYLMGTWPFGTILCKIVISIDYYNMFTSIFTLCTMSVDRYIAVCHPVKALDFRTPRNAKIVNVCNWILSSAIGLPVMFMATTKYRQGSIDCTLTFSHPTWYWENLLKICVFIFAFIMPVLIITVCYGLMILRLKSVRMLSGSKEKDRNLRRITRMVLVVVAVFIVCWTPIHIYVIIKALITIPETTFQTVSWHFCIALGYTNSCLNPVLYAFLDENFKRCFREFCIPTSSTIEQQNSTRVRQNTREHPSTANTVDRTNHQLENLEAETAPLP
Chain of Delta-type opioid receptor (P33533 whole entry): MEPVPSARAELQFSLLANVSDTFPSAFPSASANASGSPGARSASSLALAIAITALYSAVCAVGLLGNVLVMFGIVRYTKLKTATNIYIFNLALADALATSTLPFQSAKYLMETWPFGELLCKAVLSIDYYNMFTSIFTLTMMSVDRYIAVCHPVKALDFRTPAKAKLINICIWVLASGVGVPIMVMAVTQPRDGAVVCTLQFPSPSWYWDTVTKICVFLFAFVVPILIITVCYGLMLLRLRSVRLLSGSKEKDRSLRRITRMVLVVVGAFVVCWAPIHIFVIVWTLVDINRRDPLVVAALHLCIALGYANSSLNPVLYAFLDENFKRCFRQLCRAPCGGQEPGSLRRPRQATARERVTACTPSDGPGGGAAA
Chain of Sigma non-opioid intracellular receptor 1 (Q9R0C9 whole entry): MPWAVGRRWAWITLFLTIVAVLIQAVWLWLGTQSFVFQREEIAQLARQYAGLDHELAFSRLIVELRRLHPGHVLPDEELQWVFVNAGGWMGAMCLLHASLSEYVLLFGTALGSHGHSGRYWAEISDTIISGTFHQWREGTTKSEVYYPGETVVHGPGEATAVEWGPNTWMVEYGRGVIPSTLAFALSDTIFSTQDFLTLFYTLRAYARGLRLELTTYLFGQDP

COC(=O)CCN1CC[C@]2(C)c3cc(O)ccc3C[C@H]1[C@H]2C
Ki [1]: > 5 µM
Ki [2]: > 5 µM
Ki (Mu-type opioid receptor): > 5 µM
Ki [3]: > 10 µM
Ki [4]: > 10 µM

COC(=O)CCCN1CC[C@]2(C)c3cc(O)ccc3C[C@H]1[C@H]2C
Ki [1]: > 5 µM
Ki [2]: > 5 µM
Ki (Mu-type opioid receptor): > 5 µM
Ki [3]: 0.159 µM
Ki [4]: > 10 µM

C[C@@H]1[C@@H]2Cc3ccc(O)cc3[C@@]1(C)CCN2CCC(=O)O
Ki [1]: > 5 µM
Ki [2]: > 5 µM
Ki (Mu-type opioid receptor): > 5 µM
Ki [3]: > 10 µM
Ki [4]: > 10 µM

C[C@@H]1[C@@H]2Cc3ccc(O)cc3[C@@]1(C)CCN2CCCC(=O)O
Ki [1]: > 5 µM
Ki [2]: > 5 µM
Ki (Mu-type opioid receptor): > 5 µM
Ki [3]: > 10 µM
Ki [4]: > 10 µM

CCOC(=O)C(CCN1CC[C@]2(C)c3cc(O)ccc3C[C@H]1[C@H]2C)c1ccccc1 (mixture of isomers)
Stability [5]: Stable
Ki [1]: > 5 µM
Stability [6]: Unstable
Ki [2]: > 5 µM
Retention_time [7]: 10.52 min
Activity (Mus musculus [8]): Active
Activity (Mus musculus [9]): Not active; Compound Did Not Significantly Modify Licking And Flicking/Shanking Time Of Injected Paw
Activity (Mus musculus [10]): Not active; Compound Did Not Significantly Modify Licking And Flicking/Shanking Time Of Injected Paw
Activity (Mus musculus [11]): Active
t1/2 [12]: 5 h
t1/2 [13]: 0.5178 h
Ki (Mu-type opioid receptor): > 5 µM
Ki [3]: 0.0275 µM
Ki [4]: > 1 µM

C[C@@H]1[C@@H]2Cc3ccc(O)cc3[C@@]1(C)CCN2CCC(C(=O)O)c1ccccc1 (mixture of isomers)
Ki [1]: > 5 µM
Ki [2]: > 5 µM
Ki (Mu-type opioid receptor): > 5 µM
Ki [3]: > 10 µM
Ki [4]: > 10 µM

C[C@@H]1[C@@H]2Cc3ccc(O)cc3[C@@]1(C)CCN2CC(C(=O)O)c1ccccc1 (mixture of isomers)
Ki [1]: > 5 µM
Ki [2]: > 5 µM
Ki (Mu-type opioid receptor): > 5 µM
Ki [3]: 0.664 µM
Ki [4]: > 10 µM

CCOC(=O)C(CCCN1CC[C@]2(C)c3cc(O)ccc3C[C@H]1[C@H]2C)c1ccccc1 (mixture of isomers)
Ki [1]: > 5 µM
Ki [2]: > 5 µM
Ki (Mu-type opioid receptor): > 5 µM
Ki [3]: 0.594 µM
Ki [4]: > 10 µM

C[C@@H]1[C@@H]2Cc3ccc(O)cc3[C@@]1(C)CCN2CCCC(C(=O)O)c1ccccc1 (mixture of isomers)
Ki [1]: > 5 µM
Ki [2]: > 5 µM
Ki (Mu-type opioid receptor): > 5 µM
Ki [3]: > 10 µM
Ki [4]: > 10 µM

CCOC(=O)C(CN1CC[C@]2(C)c3cc(O)ccc3C[C@H]1[C@H]2C)c1ccccc1 (mixture of isomers)
Ki [1]: > 5 µM
Ki [2]: > 5 µM
Ki (Mu-type opioid receptor): > 5 µM
Ki [3]: > 10 µM
Ki [4]: > 10 µM

— ChEMBL document CHEMBL6182827 (RSC Med Chem, 2025)
